Laboratory results reported in ChEMBL document CHEMBL3297702, “Improving photodynamic inactivation of bacteria in dentistry: highly effective and fast killing of oral key pathogens with novel tooth-colored type-II photosensitizers” (J Med Chem, 2014).
Active and inactive are the calls of the source. No cut-off for these calls is given here.

Key:
Enterococcus faecalis [1] = assay: Photodynamic inactivation of biofilm of Enterococcus faecalis ATCC 29212 polyspecies assessed as reduction of log10 CFU at 100 uM preincubated for 60 mins followed by irradiation with 600 mW/cm'2 for 120 secs measured after 24 hrs by agar plating method; assay type: functional
Actinomyces naeslundii [2] = assay: Photodynamic inactivation of Actinomyces naeslundii T14V assessed as reduction of log10 CFU at 5 uM incubated prior to irradiation with 50 j/cm'2 for 40 secs measured after 48 hrs by agar plating method (reference value: <1 no unit); assay type: functional
Summary of the method: (§1)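 A. naeslundii T14V grown overnight at 37 °C, shaken, aerobically in BHI broth. Harvested at stationary phase, resuspended in PBS to 10^7–10^8 bacteria/mL (OD600). Mixed 1:1 with PS (final 0–250 µM) or water, 10 s incubation, then blue photopolymerizer light (1260 ± 50 mW/cm2) or dark. Tenfold dilutions plated on blood agar, aerobic 37 °C 48 h, CFU counted; medians of three independent experiments in triplicate.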

Enterococcus faecalis [3] = assay: Photodynamic inactivation of biofilm of Enterococcus faecalis ATCC 29212 monospecies assessed as reduction of log10 CFU at 100 uM preincubated for 60 mins followed by irradiation with 600 mW/cm'2 for 120 secs measured after 24 hrs by agar plating method; assay type: functional
Actinomyces naeslundii [4] = assay: Toxicity in Actinomyces naeslundii T14V assessed as reduction of log10 CFU at 1 to 250 uM incubated for 10 secs to 15 mins under dark condition measured after 48 hrs by agar plating method; assay type: organism-based; details: in vivo
Summary of the method: (§2)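 Dark controls. Overnight BHI cultures (EF, SM, AN aerobic; AA anaerobic; 37 °C) were washed into PBS at 10^7–10^8 cells/mL. They were mixed 1:1 with photosensitizer at final 0–250 µM and incubated 10 s, 7.5 min or 15 min, then kept in the dark for 20, 40 or 120 s. Tenfold dilutions were plated: EF on Mueller-Hinton agar, aerobic 24 h; SM on BHI agar, aerobic 48 h; AN on blood agar, aerobic 48 h; AA on BHI agar, anaerobic 48 h; all at 37 °C. CFU were compared with untreated controls; medians of three independent experiments in triplicate.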

Actinomyces naeslundii [5] = assay: Photodynamic inactivation of Actinomyces naeslundii T14V assessed as reduction of log10 CFU at 100 uM incubated prior to irradiation with 150 j/cm'2 for 120 secs measured after 48 hrs by agar plating method (reference value: <1 no unit); assay type: functional; summary of the method: as §1
Streptococcus mutans [6] = assay: Toxicity in Streptococcus mutans ATCC 25175 assessed as reduction of log10 CFU at 1 to 250 uM incubated for 10 secs to 15 mins under dark condition measured after 48 hrs by agar plating method; summary of the method: as §2
Actinomyces naeslundii [7] = assay: Photodynamic inactivation of biofilm of Actinomyces naeslundii T14V polyspecies assessed as reduction of log10 CFU at 100 uM preincubated for 60 mins followed by irradiation with 600 mW/cm'2 for 120 secs measured after 28 hrs by agar plating method; assay type: functional
[8] = system: Aggregatibacter actinomycetemcomitans; assay: Photodynamic inactivation of Aggregatibacter actinomycetemcomitans ATCC 43718 assessed as reduction of log10 CFU at 1 uM incubated prior to irradiation with 150 j/cm'2 for 120 secs measured after 48 hrs by agar plating method relative to control; assay type: functional, Y4
Summary of the method: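 A. actinomycetemcomitans ATCC 43718 cultured overnight in BHI broth under anaerobic conditions, 37 °C with shaking. Stationary-phase cells were spun down, taken up in PBS to 10^7–10^8/mL, and combined 1:1 with PS (final 0–250 µM) or water. After 10 s they were irradiated at 1260 ± 50 mW/cm2 or kept dark. Serial dilutions went onto BHI agar, incubated anaerobically at 37 °C for 48 h, and CFU were scored. Results are medians from 3 experiments × triplicate versus untreated controls.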

Actinomyces naeslundii [9] = assay: Photodynamic inactivation of biofilm of Actinomyces naeslundii T14V monospecies assessed as reduction of log10 CFU at 100 uM preincubated for 60 mins followed by irradiation with 600 mW/cm'2 for 120 secs measured after 28 hrs by agar plating method; assay type: functional
[10] = system: Aggregatibacter actinomycetemcomitans; assay: Toxicity in Aggregatibacter actinomycetemcomitans ATCC 43718 assessed as reduction of log10 CFU under dark condition at 1 to 250 uM incubated for 10 secs to 15 mins under dark condition measured after 48 hrs by agar plating method; set-up: species or system Y4; summary of the method: as §2
Actinomyces naeslundii [11] = assay: Photodynamic inactivation of Actinomyces naeslundii T14V assessed as reduction of log10 CFU at 1 to 250 uM preincubated for 10 secs followed by irradiation with 150 j/cm'2 for 120 secs measured after 48 hrs by agar plating method; assay type: functional, organism-based; summary of the method: as §1
Enterococcus faecalis [12] = assay: Toxicity in Enterococcus faecalis ATCC 29212 assessed as reduction of log10 CFU at 1 to 250 uM incubated for 10 secs to 15 mins under dark condition measured after 24 hrs by agar plating method; assay type: organism-based; details: in vivo; summary of the method: as §2
Streptococcus mutans [13] = assay: Toxicity in Streptococcus mutans ATCC 25175 assessed as reduction of log10 CFU at 1 to 250 uM incubated for 10 secs under dark condition measured after 48 hrs by agar plating method; summary of the method: as §2
[14] = system: Aggregatibacter actinomycetemcomitans; assay: Toxicity in Aggregatibacter actinomycetemcomitans ATCC 43718 assessed as reduction of log10 CFU under dark condition at 1 to 250 uM incubated for 10 secs under dark condition measured after 48 hrs by agar plating method; set-up: species or system Y4; summary of the method: as §2
Actinomyces naeslundii [15] = assay: Toxicity in Actinomyces naeslundii T14V assessed as reduction of log10 CFU at 1 to 250 uM incubated for 10 secs under dark condition measured after 48 hrs by agar plating method; assay type: organism-based; details: in vivo; summary of the method: as §2
Actinomyces naeslundii [16] = assay: Photodynamic inactivation of Actinomyces naeslundii T14V assessed as reduction of log10 CFU at 10 uM incubated prior to irradiation with 150 j/cm'2 for 120 secs measured after 48 hrs by agar plating method (reference value: <1 no unit); assay type: functional; summary of the method: as §1
[17] = Stability of the compound in D2O assessed as aggregation at 1 to 20 mM by NMR analysis; assay type: physicochemical; details: 20000 µM
Summary of the method: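 ¹H NMR, aromatic region, in D2O at 1, 5, 10 and 20 mM; shifts referenced to external TMS, 1 ppm = 400 Hz; spectra compared across concentrations for dimerisation.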

[18] = Stability of the compound in D2O assessed as aggregate formation by measuring shift of spectrum in aromatic region at > 0.5 ppm at 50 to 90 degC by NMR analysis; assay type: physicochemical

SMILES | log10cfu (Enterococcus faecalis [1]) | log10cfu (Actinomyces naeslundii [2]) | log10cfu (Enterococcus faecalis [3]) | Activity (Actinomyces naeslundii [4]) | log10cfu (Actinomyces naeslundii [5]) | Activity (Streptococcus mutans [6]) | log10cfu (Actinomyces naeslundii [7]) | log10cfu [8] | log10cfu (Actinomyces naeslundii [9]) | Activity [10] | Activity (Actinomyces naeslundii [11]) | Activity (Enterococcus faecalis [12]) | Activity (Streptococcus mutans [13]) | Activity [14] | Activity (Actinomyces naeslundii [15]) | log10cfu (Actinomyces naeslundii [16]) | Stability [17] | Activity [18] [mM]
O=C1C(C[n+]2ccccc2)=Cc2cccc3cccc1c23.[Cl-] | >5 | <5 | >5 | Non-toxic | > 5 | Non-toxic | >5 | >6 | >5 | Non-toxic | Active | Non-toxic | – | – | – | – | – | –
C[N+](C)(CCO)CC1=Cc2cccc3cccc(c23)C1=O.[Cl-] | – | <3 | – | – | > 5 | – | – | >6 | – | – | – | – | Non-toxic | Non-toxic | Non-toxic | <5 | – | –
C[N+](C)(C)CC1=Cc2cccc3cccc(c23)C1=O.[Cl-] | – | – | – | – | – | – | – | – | – | – | Active | – | – | – | – | – | Unstable | 70
